Measurements of several laboratories.
Compare with care: the assays were run in different laboratories.

SMILES	system	conditions	endpoint	value
Cc1nc2ccc(OCc3ccc(C(F)(F)F)cc3)cc2[nH]1	male BALB/c mouse, plasma	oral, 10 mg/kg	Vd/F	7.35 L/kg
CCCC[C@@H](NC(=O)[C@@H](Cc1cn(C(=O)OC)c2ccccc12)NC(=O)[C@H](CC(C)(C)C)NC(=O)N1[C@H](C)CCC[C@@H]1C)C(=O)O	male CD-1 mouse, plasma	intravenous, 3 mg/kg	Vd	6.6 L/kg
OCc1nc2ccc(NCc3ccc(C(F)(F)F)cc3)cc2[nH]1	male BALB/c mouse, plasma	intravenous, 1 mg/kg	Vd	4 L/kg
CC(C)[C@@H](CS(=O)(=O)C(C)C)N1C(=O)[C@@](C)(CC(=O)O)C[C@H](c2cccc(Cl)c2)[C@H]1c1ccc(Cl)cc1	FVB mouse, plasma	oral, 20 mg/kg, single dose	Vd/F	12.2 L/kg
C=CCn1c(=O)c2cnc(Nc3ccc(N4CCN(C)CC4)cc3)nc2n1-c1ccc2c(n1)[C@@](O)(CC)CC2	mouse, plasma	intravenous, 3 mg/kg	Vd	3.4 L/kg
O=C1CCC(N2Cc3cc(CO)c(F)cc3C2=O)C(=O)N1 (centres unmarked)	male CD-1 mouse, plasma	intravenous, 1 mg/kg	Vd	2.8 L/kg
CN(C)C(=O)c1cc2cnc(Nc3ccc(-c4ccc5c(=O)cc(N6CCOCC6)oc5c4)cc3)nc2n1C1CCCC1.Cl	BALB/c mouse, plasma	oral, 20 mg/kg	Vd/F	17.7 L/kg
COCC(=O)N1CCc2[nH]c3c(Cl)c(Cl)ccc3c2[C@@H]1C	C57BL/6 mouse, blood	intravenous, 1 mg/kg	Vd	1.23 L/kg
CC(C)(C)c1sc2ncnc(Oc3c(F)cccc3OC(F)(F)F)c2c1-c1ccc(Cl)cc1	mouse, plasma	intravenous, 1 mg/kg	Vd	1.3 L/kg
NCc1cc2c(cc1F)C(=O)N(C1CCC(=O)NC1=O)C2 (centres unmarked)	male CD-1 mouse, plasma	intravenous, 1 mg/kg	Vd	6.5 L/kg
C[C@@H]1COCCN1c1cc(=O)n2c(n1)N(Cc1cncc(Cl)c1)[C@H](C(F)(F)F)CC2	C57BL/6 mouse, plasma	intraperitoneal, 10 mg/kg, single dose	Vd	7.05 L/kg
